# Screening results from PubChem.
# CSC inhib: cancer stem cell inhibition | actives 1.1% (n = 300,000) | cancer stem cell-like cells viability, luminescence | inhibition, % at 7.5 µM; in the data active = inhibition above about 75%; tested in HMLE shEcad cells
# Beta cell apopt: blocks beta cell apoptosis | INS-1E cytokine-induced death, ATP luminescence, 48 h; percent of positive-control rescue, neutral wells zero | AID 435005 | protection from apoptosis, % (no concentration beside the values) | actives 0.8% (n = 300,000);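 active = Every replicate reaches about 75%, or at least half do and their mean reaches it too, limit read from the data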;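 also: higher means more ATP so stronger rescue from cytokine killing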
# Mdm2-MdmX inh: disrupts the human Mdm2-MdmX interaction; inhibition, % at 8 µM; SaOS-2 split-luciferase Mdm2/MdmX complementation, luminescence; actives 3% (n = 330,000);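 active = inhibition of at least 50% at 8 µM in the primary screen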
# Lmaj promast: inhibitors of Leishmania major promastigote growth | Leishmania major promastigotes, resazurin fluorescence viability | inhibition, % at 10 µM | actives 9% (n = 200,000) | AID 1063; in the data active = inhibition above about 50%;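 also: promastigotes grown with compound for 44 hours at 28 °C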
# T cruzi inh: blocks replication of Trypanosoma cruzi. T. cruzi beta-gal in NIH3T3, luminescence, 90 h. inhibition, % (test concentration not listed). actives 1.4% (n = 300,000). AID 1885;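 active = mean inhibition across valid replicates above about 55%, limit read from the data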;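 also: signal also drops with host cell toxicity which is not excluded here; higher percent means less beta-gal luminescence so fewer parasites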
#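 Assay system: NIH/3T3 host cells with β-galactosidase reporter T. cruzi; input: 5,000 host fibroblasts per well; compound: single 50 nL compound addition per well in DMSO; timing: ≥90 h infection period, 3 h prior cell attachment; measured by: GalScreen β-gal luminescence, detergent lysis, 60 min; evaluation: percent inhibition of parasite-derived β-gal signal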
# SKKanGAS inh: inhibitors of SKKanGAS S. pyogenes growth in kanamycin (SK-promoter or general growth effect); actives 1.3% (n = 300,000); AID 1662; BacTiter-Glo, 6 h; inhibition, % at 7.5 µM;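 active = mean replicate score, as percent of positive control median, at least 50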;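 also: strain carries kanamycin resistance gene driven by streptokinase promoter and grows in 40 µg/ml kanamycin; loss of luminescence reflects streptokinase promoter inhibition or plain growth inhibition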
# Hits are given with their value; i = inactive; nt = no result given. Sampled rows, rich in hits. Any-hit rate of the full collection: about 9.4%.
SMILES,CSC inhib,Beta cell apopt,Mdm2-MdmX inh,Lmaj promast,T cruzi inh,SKKanGAS inh
Cc1ccc(NC(=S)/N=C(\N)Nc2nc(C)c3ccccc3n2)cc1C,i,i,i,i,i,i
CCc1n[nH]c(=S)n1/N=C/c1cc(OC)cc([N+](=O)[O-])c1O,i,i,i,i,67.8,i
CC(=O)c1ccc(OCC(O)CN2C(C)CCCC2C)cc1 (stereo not given),i,i,i,71.9,i,i
O=C(/C=C/c1ccccc1Cl)c1ccc[nH]1,i,i,i,74,i,i
Cc1ccc(C(=O)N/C(=C/c2ccco2)C(=O)OCN2C(=O)c3ccccc3C2=O)cc1,i,i,i,60.7,i,i
O=C(Nc1ccc(S(=O)(=O)N2CCCCC2)cc1)C1CCCN(C(=O)c2ccc(Cl)cc2)C1 (stereo not given),i,i,i,55.7,i,i
NNC(=O)c1nc(-c2ccccc2)cc(-c2ccccc2)n1,i,i,i,nt,i,i
COc1ccc(S(=O)(=O)N2CCCCC2)cc1NC(=O)CNc1ccccc1C(C)=O,i,i,i,nt,nt,nt
N#Cc1ccc(-n2nnc3ccccc3c2=O)c([N+](=O)[O-])c1,i,i,i,nt,i,i
O=C(CNc1n[nH]c(=O)[nH]c1=O)N/N=C/C1CC=CCC1 (stereo not given),i,i,i,nt,i,i
COc1ccc(OCCCN2CCc3ccccc3C2)cc1,i,nt,i,nt,i,i
c1ccc(Cn2c(CNc3nc4ccccc4n3CCN3CCOCC3)nc3ccccc32)cc1,nt,i,i,58.5,i,i
O=C(Cn1c(C(=O)N2CCN(C3CCCC3)CC2)cc2sccc21)c1ccccc1,i,i,i,93.0,i,i
CC(Oc1ccc(Br)cc1)c1nc2c3ccccc3nc(=S)n2[nH]1 (stereo not given),i,99.1,i,i,i,92.3
CCn1c(COC(=O)CNC(=O)c2ccccc2F)nc2cc(S(=O)(=O)N(C)C)ccc21,i,i,i,nt,i,i
O=c1cc(O)nc(SCc2ccc(Cl)cc2)[nH]1,i,i,i,i,i,104
CN(c1ccccc1)S(=O)(=O)c1ccc(C(=O)Nc2ccncc2)cc1,i,nt,i,nt,70,i
COc1ccc(NS(=O)(=O)c2ccc(N3CCOCC3)c(NC(=O)c3ccco3)c2)cc1,i,i,i,i,i,i
CC(/C=C/c1cccc([N+](=O)[O-])c1)=N/NC(=O)c1cccnc1,i,i,i,95.8,i,i
O=C1CC(c2ccc(Cl)c([N+](=O)[O-])c2)c2ccc3ccccc3c2N1 (stereo not given),i,i,i,99.6,i,i
CCOC(=O)N1C(=O)[C@](CC)(c2ccccc2)N1C(=O)OCC,i,i,i,nt,i,i
Cc1cc(C)c(OCCCNC2CCCC2)c(Br)c1,i,i,i,nt,i,i
Cc1ccc(S(=O)(=O)N2CCN(C(=O)c3sccc3-c3ccccc3)CC2)cc1,i,i,i,nt,i,i
CCCCn1c(N)c(N(CCOC)C(=O)COC(=O)C(C)(C)Oc2ccc(Cl)cc2)c(=O)[nH]c1=O,i,nt,i,nt,i,i
S=C(Nc1ccccc1)Nc1ccc(Cl)cc1Cl,i,i,i,i,i,i
SMILES,CSC inhib,Beta cell apopt,Mdm2-MdmX inh,Lmaj promast,T cruzi inh,SKKanGAS inh
O=C(C1CC1)N1CCC(c2nc(-c3ccc(S(=O)(=O)N4CCCC4)cc3)no2)CC1,i,i,i,53,i,i
Cc1ccc(C(=O)NC2CCCCNC2=O)cc1 (stereo not given),i,i,i,nt,i,i
COc1ccc(NC(=O)Cn2nnc(C(=O)NCc3ccccc3)c2N)cc1Cl,i,i,i,i,i,i
Cc1cc(C)nc(SCc2ccc(C(=O)NNC(=O)Nc3cccc(Cl)c3)cc2)n1,110.6,i,nt,i,i,i
CC(=O)C(C(C)=O)C(c1ccccc1)c1nc2ccccc2[nH]c1=O (stereo not given),i,i,i,nt,i,i
O=C(CCn1c(=O)c2ccccc2n(CC(=O)NC2CCCC2)c1=O)NCc1ccco1,i,i,i,100,i,i
Cc1cccc(NC(=S)NNC(=O)c2cccc([N+](=O)[O-])c2)c1,nt,nt,i,nt,i,i
